High-throughput results as filed in PubChem.
TDP2 absorb: human TDP2 enzyme inhibitors, primary screen, biochemical, epi absorbance, recombinant enzyme | Tyrosyl-DNA phosphodiesterase 2 (Homo sapiens), O95551 | T5PNP hydrolysis, p-nitrophenol absorbance 415 nm | inhibition, % at 12.8 µM | hit rate 0.34% among 370,000;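 active = inhibition above the mean of all tested compounds plus 3 SD, set per campaign, cut at about 25% in these data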;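 note: 0% = DMSO with enzyme and 100% = buffer with substrate but no TDP2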
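Read-out basis: percent inhibition. System: recombinant human TDP2. Buffer or medium: Mg2+-containing Tris-HCl buffer, pH 7.5. Repeats: single replicate. Timing: reaction 2 h, 37 °C. Benchmarks: high control without enzyme, low control DMSO plus TDP2. Probe or stimulus: 5 mM T5PNP. Doses: 12.8 µM only. Measured by: epi absorbance of p-nitrophenol freed from T5PNP by hydrolysis.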
TCR CD3 inh: inhibitors of human TCR-CD3 interaction, primary screen, biochemical, fluorescence, TAMRA-labeled TCR probe. inhibition, % at 9.4 µM. hit rate 0.37% among 360,000. AID 651800, 2012; in the data active = inhibition above about 19%;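 note: recombinant mutant TCR 2C K166C tagged with TAMRA read by polarization; 0% = receptor in buffer alone and 100% = receptor with positive control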
mABHD4 FP: ABHD4 inhibitors, primary screen, biochemical, fluorescence polarization, mouse. AID 720543, 2013. (Lyso)-N-acylphosphatidylethanolamine lipase (Mus musculus), Q8VD66. hit rate 0.54% among 370,000. purified mABHD4, FP-Rh probe fluorescence polarization. inhibition, % at 8.92 µM;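 active = inhibition exceeding the mean over every tested compound plus 3 SD, cut at about 30% in these data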;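 note: 0% = plate median of compound wells and 100% = S159A mutant with DMSO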
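Assay system: mABHD4 protein; medium: HEPES pH 7.0, NaCl, Pluronic buffer; dosing: 8.92 µM, single dose; schedule: 45 min + 60 min at 25 °C; signal: FP readout, ex 525 nm / em 598 nm; read-out: normalized percent inhibition of probe labeling; repeats: single replicate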
SIAE primary: human SIAE inhibitors, primary screen, biochemical, fluorescence polarization, FP-Rh probe, 1536-well HTS | AID 1053197, 2014 | inhibition, % at 9.66 µM | hit rate 0.69% among 370,000 | Sialate O-acetylesterase (Homo sapiens), Q9HAT2 | SIAE FP-Rh probe binding;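 active = inhibition above a cutoff: mean of compounds within the control limits plus 3 SD of those, cut at about 17% in these data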;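 note: 0% = plate median of compound wells and 100% = probe without SIAE protein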
HTRA1 inh: HTRA1 serine protease inhibitors, primary screen, biochemical, fluorescence polarization, HTS; Q92743; recombinant HTRA1, FP-rhodamine activity-based probe; inhibition, % at 5.96 µM; hit rate 0.5% among 340,000; AID 504803, 2011; in the data active = inhibition above about 36%;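 note: 0% = enzyme with DMSO and 100% = wells lacking enzyme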
Target sequence (Q92743 whole entry, looked up): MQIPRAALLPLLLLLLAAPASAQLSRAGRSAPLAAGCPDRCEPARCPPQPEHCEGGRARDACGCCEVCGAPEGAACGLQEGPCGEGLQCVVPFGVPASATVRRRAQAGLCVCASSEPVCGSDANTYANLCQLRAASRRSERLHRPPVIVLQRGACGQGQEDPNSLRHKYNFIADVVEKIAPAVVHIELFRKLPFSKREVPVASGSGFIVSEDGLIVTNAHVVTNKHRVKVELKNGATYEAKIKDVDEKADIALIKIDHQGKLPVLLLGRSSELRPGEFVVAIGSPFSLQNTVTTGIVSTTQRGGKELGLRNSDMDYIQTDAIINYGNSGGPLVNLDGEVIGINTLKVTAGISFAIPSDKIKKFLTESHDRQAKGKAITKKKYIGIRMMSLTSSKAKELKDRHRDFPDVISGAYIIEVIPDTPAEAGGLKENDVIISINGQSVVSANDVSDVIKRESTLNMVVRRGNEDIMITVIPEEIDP
LEDGF integ inh: blockers of LEDGF/p75-dependent integrase strand transfer – biochemical, TR-FRET, high throughput, primary screen | inhibition, % at 3.7 µM | hit rate 0.64% among 370,000 | HIV-1 integrase (with human LEDGF/p75) | TR-FRET IN-LEDGF/p75 DNA integration, Eu/Cy5;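 active = inhibition above the screen-wide mean plus 3 SD, cut at about 13% in these data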;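 note: signal is the Cy5 over europium emission ratio at 671 and 618 nm; 0% = plate median of compound wells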
IN multimer act: HIV-1 IN multimer formation enhancers, counter-screen for LEDGF/p75 integration inhibitor project, biochemical, TR-FRET; shares compounds with LEDGF integ inh; TR-FRET HIV-1 integrase multimerization; activation, % at 7.7 µM; hit rate 17% among 2,000; AID 1053131, 2014; in the data active = activation above about 8.9%
TRFRET interf: TR-FRET optical interference artefacts, confirmation, artefact control for LEDGF/p75-dependent integration inhibitor project, biochemical, HIV-1 IN multimerization | AID 1053135, 2014 | 2,000 tested, under 10 active | TR-FRET optical interference counterscreen | shares compounds with LEDGF integ inh | inhibition, % at 7.7 µM;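 active = inhibition above the mean over all tested compounds plus 3 SD, which no compound reached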;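 note: 0% = integrase with antibodies and DMSO and 100% = antibodies without integrase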
IN-LEDGF confirm: inhibitors of HIV-1 IN-LEDGF/p75 DNA integration, confirmation, biochemical, TR-FRET; shares compounds with LEDGF integ inh; TR-FRET LEDGF/p75-dependent HIV-1 integration; inhibition, % at 3.7 µM; hit rate 36% among 2,000; in the data active = inhibition above about 14%
Numbers without * were called inactive; x = no result given. Compounds with a hit are over-represented: about 2.2% of the library has one in this group of screens.

SMILES	TDP2 absorb	TCR CD3 inh	mABHD4 FP	SIAE primary	HTRA1 inh	LEDGF integ inh	IN multimer act	TRFRET interf	IN-LEDGF confirm
NCCCCCNC(=O)/C=N\O	2	-2	6	-3	5	34*	-1	4	-8
CN(C)Cc1cc(O)c(CN(C)C)cc1O	14	2	6	8	15	24*	5	-17	30*
O=c1c2ccccc2cnn1CCOc1cccc(Br)c1	1	-4	2	-4	-11	-2	x	x	x
O=C1N(CCCO)CCC12CCC(c1ccccc1)CC2 (configuration not stated)	-1	x	-1	-2	x	-5	x	x	x
Cn1c(=O)c2c(nc(NN=C3CCCC3)n2C)n(C)c1=O	6	2	2	7	7	19*	6	-33	10
CC(=NNc1ccc2ccccc2n1)c1ccccn1	-10	-1	3	5	x	2	x	x	x
CC(=O)c1ccc(-c2cnc3c(NC=O)cc(-c4cnn(C)c4)cn23)cc1	3	3	5	-2	x	24*	-1	7	4
COc1ccc(N2CCOCC2)c(NC(=O)c2ccc(Br)o2)c1	2	5	12	6	-10	-2	x	x	x
Cc1ccc2oc(-c3ccccc3C(=O)O)cc(=O)c2c1	8	-3	-1	1	2	-2	x	x	x
Cc1nc(SCC(=O)NCc2ccc3c(c2)OCO3)c(C#N)c2c1CCCC2	1	3	-3	4	-3	91*	1	-3	2
CN1C2CCC1/C(=C/c1cccn1C)C(=O)/C2=C\c1cccn1C	10	-11	1	-19	-46	14*	0	0	-3
COCCN(CCOC)Cc1c(O)ccc2c1O/C(=C\c1ccco1)C2=O	9	-1	22	5	10	41*	24*	-84	22*
CN1c2ccccc2C2(C)CCCC3=Cc4cccc([N+](=O)[O-])c4OC312 (configuration not stated)	9	9	-4	11	-2	-3	x	x	x
O=C(CN(CCc1ccccc1)S(=O)(=O)c1cccs1)N1CCOCC1	5	x	2	-1	x	-2	x	x	x
O=C(CCN1CCCCC1)NNC(=O)C12CC3CC(CC(C3)C1)C2	4	9	-3	-2	0	89*	1	-3	6
O=C(CSc1ccccc1)Nc1cccc(NC(=O)c2ccco2)c1	-5	-3	-3	-5	-19	16*	1	-5	-9
O[C@H](COc1ccccc1)CN1CCC(C(O)(c2ccccc2)c2ccccc2)CC1	-15	x	1	-6	x	7	x	x	x
COc1ccc(-n2c(SCC(=O)Nc3ccc(S(=O)(=O)Nc4nccs4)cc3)nnc2-c2ccco2)cc1	-6	x	-11	-4	x	1	x	x	x
C[C@@]12C(=O)N(c3cccc(Cl)c3)C(=O)N1[C@@H]1c3ccccc3OC[C@@H]1[C@H]2c1ccccc1	4	4	-10	2	-22	34*	1	-6	1
O=S(=O)(Nc1ccc(N=Nc2ccccc2)cc1)c1ccccc1	7	-1	-33	8	-6	1	x	x	x
Cc1onc(C(=O)N2CCN(C(c3ccc(F)cc3)c3ccc(F)cc3)CC2)c1[N+](=O)[O-]	0	x	-5	2	x	2	x	x	x
c1cn2cc(-c3ccc(CN4CCOCC4)cc3)ccc2n1	2	1	-2	4	x	89*	1	-4	-1
COc1ccc(CCNC(=O)Cc2cccs2)cc1OC	0	1	4	-4	-3	22*	1	-3	4
Cn1c(=O)c2cc(S(=O)(=O)N3CCN(CCO)CC3)ccc2n(C)c1=O	6	x	3	-2	x	6	x	x	x
CC(=O)N1CCN(c2ccc(N)cc2)CC1	24	-8	12	9	13	26*	0	0	-1
SMILES	TDP2 absorb	TCR CD3 inh	mABHD4 FP	SIAE primary	HTRA1 inh	LEDGF integ inh	IN multimer act	TRFRET interf	IN-LEDGF confirm
Cc1cc(C)n2nc(CC(=O)NNC(=O)c3ccccc3Cl)nc2n1	-16	-6	-12	1	-2	0	x	x	x
CC(=O)NS(=O)(=O)c1ccc(NC(=O)/C=C/c2ccco2)cc1	3	-1	-4	-2	9	30*	3	-13	26*
Cc1nc2ccccc2c(=O)n1/N=C/c1ccccc1O	5	-8	0	4	-3	1	x	x	x
COc1cccc(Nc2nc(C(N)CC(C)C)cs2)n1 (configuration not stated)	0	1	-2	-1	x	14*	-1	3	5
O=[N+]([O-])c1ccc(-c2ccc(C=Nc3cccc4ccccc34)o2)cc1	9	-1	14	-1	0	-1	x	x	x
O=C(CCCOc1ccc(Cl)cc1Cl)NCCCn1ccnc1	-3	3	6	-4	5	27*	0	-1	2
NC(=O)/C(=C\c1ccco1)NC(=O)c1ccco1	-8	-3	8	14	5	14*	2	-10	3
Cc1nc(N2CCN(c3ccccc3)CC2)[nH]c(=O)c1C	-10	4	-2	4	0	7	x	x	x
COC(=O)[C@]12C[C@H](CC(=O)NCc3cccc(C(F)(F)F)c3)C(=O)N(Cc3ccco3)C1=C[C@H](C(C)C)O[C@@H]2C1CC1	0	x	-5	1	x	-3	x	x	x
O=S(=O)(CS(=O)(=O)c1ccc(Br)cc1)c1ccc(Br)cc1	1	-5	1	-2	x	-3	x	x	x
